# Measured values from ChEMBL document CHEMBL2062460, “Disubstituted thiourea derivatives and their activity on CNS: synthesis and biological evaluation” (Eur J Med Chem, 2012).
# The source made the active and inactive calls. The calls are words filed in the database; no cut-off is given here.
# Tested on: Micrococcus luteus
# Assay: Antibacterial activity against Micrococcus luteus ATCC 9341 after 18 hrs by twofold serial agar dilution technique
# Format: functional
# Details: ATCC 9341, 18 h
row,SMILES,MIC [µg/mL]
1,S=C(Nc1ccc(Cl)cc1)Nc1nc[nH]n1,25

# Tested on: Staphylococcus epidermidis
# Assay: Antibacterial activity against methicillin-resistant Staphylococcus epidermidis clinical isolate 342/09 after 18 hrs by twofold serial agar dilution technique
# Format: functional
# Details: clinical isolate 342/09, 18 h
# Method in brief: (§1)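 Clinical isolates came from patients in Warsaw Medical University Hospitals and were classed as methicillin-susceptible or -resistant. MIC was determined by twofold serial agar dilution on Mueller–Hinton II agar (CLSI), 3.125–400 µg/mL in agar, with compounds in methanol or DMSO. Inoculum was 10^4 CFU/mL and plates were read after 18 h at 35 °C.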
row,SMILES,MIC [µg/mL]
1,S=C(Nc1ccc(Cl)cc1)Nc1nc[nH]n1,200

# Tested on: Staphylococcus aureus
# Assay: Antibacterial activity against methicillin-susceptible Staphylococcus aureus clinical isolate 338/08 after 18 hrs by twofold serial agar dilution technique
# Format: functional
# Details: clinical isolate 338/08, 18 h
# Method in brief: as §1
row,SMILES,MIC [µg/mL]
1,S=C(Nc1ccc(Cl)cc1)Nc1nc[nH]n1,25

# Tested on: Staphylococcus aureus
# Assay: Antibacterial activity against methicillin-resistant Staphylococcus aureus clinical isolate 306/08 after 18 hrs by twofold serial agar dilution technique
# Format: functional
# Details: clinical isolate 306/08, 18 h
# Method in brief: as §1
row,SMILES,MIC [µg/mL]
1,S=C(Nc1ccc(Cl)cc1)Nc1nc[nH]n1,25

# Tested on: Staphylococcus aureus
# Assay: Antibacterial activity against methicillin-resistant Staphylococcus aureus clinical isolate 277/08 after 18 hrs by twofold serial agar dilution technique
# Format: functional
# Details: clinical isolate 277/08, 18 h
# Method in brief: as §1
row,SMILES,MIC [µg/mL]
1,S=C(Nc1ccc(Cl)cc1)Nc1nc[nH]n1,50

# Tested on: Staphylococcus aureus
# Assay: Antibacterial activity against methicillin-susceptible Staphylococcus aureus clinical isolate 367/09 after 18 hrs by twofold serial agar dilution technique
# Format: functional
# Details: clinical isolate 367/09, 18 h
# Method in brief: as §1
row,SMILES,MIC [µg/mL]
1,S=C(Nc1ccc(Cl)cc1)Nc1nc[nH]n1,25

# Tested on: Staphylococcus epidermidis
# Assay: Antibacterial activity against methicillin-resistant Staphylococcus epidermidis clinical isolate 377/09 after 18 hrs by twofold serial agar dilution technique
# Format: functional
# Details: clinical isolate 377/09, 18 h
# Method in brief: as §1
row,SMILES,MIC [µg/mL]
1,S=C(Nc1ccc(Cl)cc1)Nc1nc[nH]n1,25

# Tested on: Staphylococcus aureus
# Assay: Antibacterial activity against Staphylococcus aureus NCTC 4163 after 18 hrs by twofold serial agar dilution technique
# Format: functional
# Details: NCTC 4163, 18 h
# Method in brief: (§2)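 Twofold serial agar dilution on Mueller–Hinton II agar, following CLSI guidelines. Compounds were dissolved in methanol or DMSO and tested at final agar concentrations of 3.125–400 µg/mL. Final inoculum was 10^4 CFU/mL.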
row,SMILES,MIC [µg/mL]
1,S=C(Nc1ccc(Cl)cc1)Nc1nc[nH]n1,25

# Tested on: Staphylococcus aureus
# Assay: Antibacterial activity against Staphylococcus aureus ATCC 25923 at 400 ug/disc after 18 hrs by disc diffusion method
# Format: functional
# Details: ATCC 25923, 18 h, read-out: DIZ
# Method in brief: (§3)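 Disc diffusion per CLSI on Mueller–Hinton II agar; 9 mm paper discs loaded from methanol or DMSO solutions to 400 µg per disc, dried; growth inhibition zone diameter read after 18 h at 35 °C.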
row,SMILES,zone of inhibition at 400 µg/disc [mm]
1,S=C(Nc1ccc(Cl)cc1)Nc1nc[nH]n1,23

# Tested on: Bacillus cereus
# Assay: Antibacterial activity against Bacillus cereus ATCC 11778 after 18 hrs by twofold serial agar dilution technique
# Format: functional
# Details: ATCC 11778, 18 h
row,SMILES,MIC [µg/mL]
1,S=C(Nc1ccc(Cl)cc1)Nc1nc[nH]n1,12.5

# Tested on: Staphylococcus aureus
# Assay: Antibacterial activity against methicillin-resistant Staphylococcus aureus clinical isolate 309/08 after 18 hrs by twofold serial agar dilution technique
# Format: functional
# Details: clinical isolate 309/08, 18 h
# Method in brief: as §1
row,SMILES,MIC [µg/mL]
1,S=C(Nc1ccc(Cl)cc1)Nc1nc[nH]n1,25

# Tested on: Pseudomonas aeruginosa
# Assay: Antibacterial activity against Pseudomonas aeruginosa NCTC 6749 at 400 ug/disc after 18 hrs by disc diffusion method
# Format: functional, organism-based
# Details: not given
# Method in brief: as §3
row,SMILES,diameter of the inhibition zone (DIZ)
1,S=C(Nc1ccc(Cl)cc1)Nc1nc[nH]n1,inactive

# Tested on: Bordetella bronchiseptica
# Assay: Antibacterial activity against Bordetella bronchiseptica ATCC 4617 at 400 ug/disc after 18 hrs by disc diffusion method
# Format: functional, organism-based
# Details: not given
# Method in brief: as §3
row,SMILES,diameter of the inhibition zone (DIZ)
1,S=C(Nc1ccc(Cl)cc1)Nc1nc[nH]n1,inactive

# Tested on: Staphylococcus aureus
# Assay: Antibacterial activity against methicillin-susceptible Staphylococcus aureus clinical isolate 261/08 after 18 hrs by twofold serial agar dilution technique
# Format: functional
# Details: clinical isolate 261/08, 18 h
# Method in brief: as §1
row,SMILES,MIC [µg/mL]
1,S=C(Nc1ccc(Cl)cc1)Nc1nc[nH]n1,25

# Tested on: Staphylococcus epidermidis
# Assay: Antibacterial activity against methicillin-resistant Staphylococcus epidermidis clinical isolate 318/08 after 18 hrs by twofold serial agar dilution technique
# Format: functional
# Details: clinical isolate 318/08, 18 h
# Method in brief: as §1
row,SMILES,MIC [µg/mL]
1,S=C(Nc1ccc(Cl)cc1)Nc1nc[nH]n1,25

# Tested on: Staphylococcus epidermidis
# Assay: Antibacterial activity against methicillin-resistant Staphylococcus epidermidis clinical isolate 341/09 after 18 hrs by twofold serial agar dilution technique
# Format: functional
# Details: clinical isolate 341/09, 18 h
# Method in brief: as §1
row,SMILES,MIC [µg/mL]
1,S=C(Nc1ccc(Cl)cc1)Nc1nc[nH]n1,12.5

# Tested on: Staphylococcus epidermidis
# Assay: Antibacterial activity against methicillin-resistant Staphylococcus epidermidis clinical isolate 316/08 after 18 hrs by twofold serial agar dilution technique
# Format: functional
# Details: clinical isolate 316/08, 18 h
# Method in brief: as §1
row,SMILES,MIC [µg/mL]
1,S=C(Nc1ccc(Cl)cc1)Nc1nc[nH]n1,25

# Tested on: Staphylococcus aureus
# Assay: Antibacterial activity against Staphylococcus aureus ATCC 29213 after 18 hrs by twofold serial agar dilution technique
# Format: functional
# Details: ATCC 29213, 18 h
# Method in brief: as §2
row,SMILES,MIC [µg/mL]
1,S=C(Nc1ccc(Cl)cc1)Nc1nc[nH]n1,25

# Tested on: Staphylococcus aureus
# Assay: Antibacterial activity against methicillin-resistant Staphylococcus aureus clinical isolate 275/08 after 18 hrs by twofold serial agar dilution technique
# Format: functional
# Details: clinical isolate 275/08, 18 h
# Method in brief: as §1
row,SMILES,MIC [µg/mL]
1,S=C(Nc1ccc(Cl)cc1)Nc1nc[nH]n1,25

# Tested on: Staphylococcus aureus
# Assay: Antibacterial activity against methicillin-susceptible Staphylococcus aureus clinical isolate 369/09 after 18 hrs by twofold serial agar dilution technique
# Format: functional
# Details: clinical isolate 369/09, 18 h
# Method in brief: as §1
row,SMILES,MIC [µg/mL]
1,S=C(Nc1ccc(Cl)cc1)Nc1nc[nH]n1,25

# Tested on: Staphylococcus aureus
# Assay: Antibacterial activity against methicillin-resistant Staphylococcus aureus clinical isolate 307/08 after 18 hrs by twofold serial agar dilution technique
# Format: functional
# Details: clinical isolate 307/08, 18 h
# Method in brief: as §1
row,SMILES,MIC [µg/mL]
1,S=C(Nc1ccc(Cl)cc1)Nc1nc[nH]n1,25

# Tested on: Escherichia coli
# Assay: Antibacterial activity against Escherichia coli ATCC 10538 at 400 ug/disc after 18 hrs by disc diffusion method
# Format: functional, organism-based
# Details: not given
# Method in brief: as §3
row,SMILES,diameter of the inhibition zone (DIZ)
1,S=C(Nc1ccc(Cl)cc1)Nc1nc[nH]n1,inactive

# Tested on: Proteus vulgaris
# Assay: Antibacterial activity against Proteus vulgaris NCTC 4635 at 400 ug/disc after 18 hrs by disc diffusion method
# Format: functional, organism-based
# Details: not given
# Method in brief: as §3
row,SMILES,diameter of the inhibition zone (DIZ)
1,S=C(Nc1ccc(Cl)cc1)Nc1nc[nH]n1,inactive

# Tested on: Staphylococcus aureus
# Assay: Antibacterial activity against methicillin-susceptible Staphylococcus aureus clinical isolate 339/09 after 18 hrs by twofold serial agar dilution technique
# Format: functional
# Details: clinical isolate 339/09, 18 h
# Method in brief: as §1
row,SMILES,MIC [µg/mL]
1,S=C(Nc1ccc(Cl)cc1)Nc1nc[nH]n1,25

# Tested on: Staphylococcus aureus
# Assay: Antibacterial activity against Staphylococcus aureus ATCC 6538 at 400 ug/disc after 18 hrs by disc diffusion method
# Format: functional
# Details: ATCC 6538, 18 h, read-out: DIZ
# Method in brief: as §3
row,SMILES,zone of inhibition at 400 µg/disc [mm]
1,S=C(Nc1ccc(Cl)cc1)Nc1nc[nH]n1,15

# Tested on: Staphylococcus aureus
# Assay: Antibacterial activity against methicillin-resistant Staphylococcus aureus clinical isolate 356/09 after 18 hrs by twofold serial agar dilution technique
# Format: functional
# Details: clinical isolate 356/09, 18 h
# Method in brief: as §1
row,SMILES,MIC [µg/mL]
1,S=C(Nc1ccc(Cl)cc1)Nc1nc[nH]n1,25

# Tested on: Candida parapsilosis
# Assay: Antifungal activity against Candida parapsilosis ATCC 22019 at 400 ug/disc after 18 hrs by disc diffusion method
# Format: functional, organism-based
# Details: not given
# Method in brief: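 Yeasts tested by disc diffusion (CLSI) on RPMI agar with 2% glucose; 9 mm paper discs bearing 400 µg compound from methanol or DMSO solution; inhibition zone diameter read after 18 h at 35 °C.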
row,SMILES,diameter of the inhibition zone (DIZ)
1,S=C(Nc1ccc(Cl)cc1)Nc1nc[nH]n1,inactive

# Tested on: Escherichia coli
# Assay: Antibacterial activity against Escherichia coli ATCC 25922 at 400 ug/disc after 18 hrs by disc diffusion method
# Format: functional, organism-based
# Details: not given
# Method in brief: as §3
row,SMILES,diameter of the inhibition zone (DIZ)
1,S=C(Nc1ccc(Cl)cc1)Nc1nc[nH]n1,inactive

# Tested on: Staphylococcus aureus
# Assay: Antibacterial activity against methicillin-resistant Staphylococcus aureus clinical isolate 376/09 after 18 hrs by twofold serial agar dilution technique
# Format: functional
# Details: clinical isolate 376/09, 18 h
# Method in brief: as §1
row,SMILES,MIC [µg/mL]
1,S=C(Nc1ccc(Cl)cc1)Nc1nc[nH]n1,25

# Tested on: Staphylococcus aureus
# Assay: Antibacterial activity against methicillin-resistant Staphylococcus aureus clinical isolate 325/09 after 18 hrs by twofold serial agar dilution technique
# Format: functional
# Details: clinical isolate 325/09, 18 h
# Method in brief: as §1
row,SMILES,MIC [µg/mL]
1,S=C(Nc1ccc(Cl)cc1)Nc1nc[nH]n1,25

# Tested on: Enterococcus hirae
# Assay: Antibacterial activity against Enterococcus hirae ATCC 10541 at 400 ug/disc after 18 hrs by disc diffusion method
# Format: functional
# Details: ATCC 10541, 18 h, read-out: DIZ
# Method in brief: as §3
row,SMILES,zone of inhibition at 400 µg/disc [mm]
1,S=C(Nc1ccc(Cl)cc1)Nc1nc[nH]n1,23

# Tested on: not listed separately
# Assay: Cytotoxicity against human MT4 cells after 96 hrs by MTT assay
# Format: cell-based
# Details: not given
row,SMILES,CC50 at 96 h [µM]
1,S=C(Nc1ccc(Cl)cc1)Nc1nc[nH]n1,47

# Tested on: Bacillus cereus
# Assay: Antibacterial activity against Bacillus cereus ATCC 11778 at 400 ug/disc after 18 hrs by disc diffusion method
# Format: functional
# Details: ATCC 11778, 18 h, read-out: DIZ
# Method in brief: as §3
row,SMILES,zone of inhibition at 400 µg/disc [mm]
1,S=C(Nc1ccc(Cl)cc1)Nc1nc[nH]n1,16

# Tested on: Staphylococcus epidermidis
# Assay: Antibacterial activity against methicillin-resistant Staphylococcus epidermidis clinical isolate 315/08 after 18 hrs by twofold serial agar dilution technique
# Format: functional
# Details: clinical isolate 315/08, 18 h
# Method in brief: as §1
row,SMILES,MIC [µg/mL]
1,S=C(Nc1ccc(Cl)cc1)Nc1nc[nH]n1,25

# Tested on: Micrococcus luteus
# Assay: Antibacterial activity against Micrococcus luteus ATCC 10240 at 400 ug/disc after 18 hrs by disc diffusion method
# Format: functional
# Details: ATCC 10240, 18 h, read-out: DIZ
# Method in brief: as §3
row,SMILES,zone of inhibition at 400 µg/disc [mm]
1,S=C(Nc1ccc(Cl)cc1)Nc1nc[nH]n1,30

# Tested on: Bacillus subtilis
# Assay: Antibacterial activity against Bacillus subtilis ATCC 6633 at 400 ug/disc after 18 hrs by disc diffusion method
# Format: functional
# Details: ATCC 6633, 18 h, read-out: DIZ
# Method in brief: as §3
row,SMILES,zone of inhibition at 400 µg/disc [mm]
1,S=C(Nc1ccc(Cl)cc1)Nc1nc[nH]n1,22

# Tested on: Staphylococcus epidermidis
# Assay: Antibacterial activity against methicillin-resistant Staphylococcus epidermidis clinical isolate 311/08 after 18 hrs by twofold serial agar dilution technique
# Format: functional
# Details: clinical isolate 311/08, 18 h
# Method in brief: as §1
row,SMILES,MIC [µg/mL]
1,S=C(Nc1ccc(Cl)cc1)Nc1nc[nH]n1,25
